Published values from different studies.
Lines come from different studies, so protocols differ.
Target: Phosphorylase b kinase gamma catalytic chain, skeletal muscle/heart isoform (PHKG1, Homo sapiens, UniProt Q16816)

O=C(Nc1c[nH]nc1C(=O)NC1CCNCC1)c1cc(F)cc(F)c1
remaining binding (binding, competition with immobilised ligand; 1 µM): 93%

CN(C)c1nccc(-c2cnn3ncccc23)n1
remaining binding (binding; 1 µM): 100%

CC1=C(C#N)C(c2ccc3c(c2)c(NC(=O)c2ccccc2C)nn3C)C(C#N)=C(C)N1
remaining binding (cell-free assay, competition with immobilised ligand; 1 µM): 91%

c1cncc(-c2cccc(Nc3nccc(NC4CCCCC4)n3)c2)c1
remaining binding (binding, competition with immobilised ligand; 10 µM): 75%

CN(CCCC(F)(F)F)c1nccc(-c2cnn3ncccc23)n1
remaining binding (binding; 1 µM): 100%

FC(F)(F)Oc1cccc(-c2cnc3ccc(-c4ccncc4)nn23)c1
remaining binding (cell-free assay, competition with immobilised ligand; 5 µM): 43%

CNC(=O)[C@@H]1CC[C@@H](n2c(-c3ccc4cnccc4c3)nc3ccc(C(=O)NCc4cccc(C(N)=O)c4)cc32)C1
remaining binding (binding, competition with immobilised ligand; 1 µM): 100%

CO[C@H]1CC[C@H](CNc2ccc(S(=O)(=O)NC(=O)c3ccc(N4CCN(CC5=C(c6ccc(Cl)cc6)CC(C)(C)CC5)CC4)cc3Oc3cnc4[nH]ccc4c3)cc2[N+](=O)[O-])CC1
remaining binding (cell-free assay, competition with immobilised ligand; 1 µM): 100%

O=C(NCCCN1CCOCC1)c1ccc(Nc2ncc(Cl)c(-c3ccc(Cl)s3)n2)cc1
remaining binding (binding, competition with immobilised ligand; 1 µM): 56%

CCCOc1ccc([C@@H]2[C@@H](C(=O)O)[C@H](c3ccc4c(c3)OCO4)CN2CC(=O)Nc2c(CC)cccc2CC)cc1
remaining binding (cell-free assay, competition with immobilised ligand; 1 µM): 97%

CN(C)c1ncc(F)c(-c2cnn3ncccc23)n1
remaining binding (binding; 1 µM): 100%

O=C(N[C@H]1CCCCC/C=C\C2C[C@@]2(C(=O)O)NC(=O)[C@@H]2C[C@@H](Oc3ccncc3)CN2C1=O)OC1CCCC1 (stereo partly shown)
remaining binding (binding, competition with immobilised ligand; 1 µM): 88%

O=C(c1ccc(Nc2nccc(-c3cc4ccccc4s3)n2)cc1)N1CCC(N2CCCC2)CC1
remaining binding (binding, competition with immobilised ligand; 1 µM): 96%

CC(=O)C1=C(C)N(c2cccc(C(F)(F)F)c2)C(=O)N[C@@H]1c1ccc(C#N)nc1
remaining binding (cell-free assay, competition with immobilised ligand; 1 µM): 100%

C[C@@H]1CCN(c2nccc(-c3cnn4ncccc34)n2)C1
remaining binding (binding; 1 µM): 100%

N#CC1(c2ccccn2)CCN(Cc2cc(C(=O)N3CCCC3)c(=O)n3ccccc23)CC1
remaining binding (cell-free assay, competition with immobilised ligand; 1 µM): 100%

N[C@H]1CCN(c2nccc(-c3cnn4ncccc34)n2)C1
remaining binding (binding; 1 µM): 84%

O=C(NCc1ncc(C(F)(F)F)cc1Cl)c1ccc2c(c1)C1(CCS(=O)(=O)CC1)[C@@H](C1CC1)N2S(=O)(=O)c1ccc(F)cc1
remaining binding (cell-free assay, competition with immobilised ligand; 1 µM): 100%

C=CC(=O)N1CCC(C(=O)NCC(=O)N2CCN(c3nc(-c4cnc(N)nc4C(F)F)nc(N4CCOCC4)n3)CC2)CC1
remaining binding (binding, competition with immobilised ligand; 1 µM): 100%

COc1ncc2cc3ccccc3nc2c1C#N
remaining binding (cell-free assay, competition with immobilised ligand; 5 µM): 83%

CN(C)c1nccc(-c2cnc3ncccn23)n1
remaining binding (binding; 1 µM): 100%

O=C(NCCCN1CCOCC1)c1ccc(Nc2nccc(-c3cc4ccccc4s3)n2)cc1
remaining binding (binding, competition with immobilised ligand; 1 µM): 49%
